The results in this text go back to ChEMBL document CHEMBL5338819, “Tuning the Metabolic Stability of Visual Cycle Modulators through Modification of an RPE65 Recognition Motif” (J Med Chem, 2023).

Activity calls are given as the source filed them. The rule behind the calls is not given here.

Data set [1] has as its target Retinoid isomerohydrolase (Bos taurus, UniProt Q28175). Briefly: Inhibition of RPE65 in bovine microsomes assessed as reduction on 11-cis-retinol production incubated for 1 hr by HPLC analysis. Also on record: species or system Microsome.
The target of data set [2] is T1, Retinoid isomerohydrolase (Mus musculus) (UniProt Q91ZQ5).
T1 sequence (whole entry): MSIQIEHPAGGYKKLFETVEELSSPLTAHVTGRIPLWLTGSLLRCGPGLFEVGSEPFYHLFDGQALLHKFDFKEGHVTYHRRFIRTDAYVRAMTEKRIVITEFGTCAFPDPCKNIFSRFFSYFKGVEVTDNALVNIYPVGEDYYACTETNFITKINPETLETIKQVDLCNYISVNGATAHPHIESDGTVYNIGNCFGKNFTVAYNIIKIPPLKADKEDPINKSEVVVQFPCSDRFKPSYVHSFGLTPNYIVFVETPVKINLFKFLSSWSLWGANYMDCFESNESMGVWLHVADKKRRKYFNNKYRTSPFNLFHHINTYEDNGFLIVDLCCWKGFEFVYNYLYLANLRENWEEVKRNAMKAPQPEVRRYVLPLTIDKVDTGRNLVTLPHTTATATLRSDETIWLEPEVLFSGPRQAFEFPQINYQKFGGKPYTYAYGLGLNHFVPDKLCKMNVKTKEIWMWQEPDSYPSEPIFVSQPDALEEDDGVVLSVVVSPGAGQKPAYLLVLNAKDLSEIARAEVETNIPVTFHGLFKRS
Briefly: In vivo inhibition of RPE65 in BALB/cJ mouse eye by measuring 11-cis-retinal level per eye at 10 mg/kg,ip administrated by HPLC analysis. Type of data set: functional, organism-based.

For data set [3], the target named is T1, Retinoid isomerohydrolase (Mus musculus). Briefly: In vivo inhibition of RPE65 in BALB/cJ mouse eye by measuring 11-cis-retinal level per eye at 10 mg/kg,ip administrated and measured after 4 hrs of dark adaptation by HPLC analysis. In kind it is functional, organism-based.
For data set [4] the target is unchanged. The experiment in a line: In vivo inhibition of RPE65 in BALB/cJ mouse eye by measuring retinyl ester level per eye at 10 mg/kg,ip administrated and measured after 4 hrs of dark adaptation by HPLC analysis. In kind it is functional, organism-based.
For data set [5] the target is unchanged. The experiment in a line: In vivo inhibition of RPE65 in BALB/cJ mouse eye by measuring 11-cis-retinal level per eye at 10 mg/kg,ip administrated and measured after 24 hrs of dark adaptation by HPLC analysis. In kind it is functional, organism-based.
The target is the same in data set [6]. The experiment in a line: In vivo inhibition of RPE65 in BALB/cJ mouse eye by measuring retinyl ester level per eye at 10 mg/kg,ip administrated and measured after 24 hrs of dark adaptation by HPLC analysis. In kind it is functional, organism-based.
For data set [7] the target is unchanged. The experiment in a line: In vivo inhibition of RPE65 in BALB/cJ mouse eye by measuring retinyl ester level per eye at 10 mg/kg,ip administrated by HPLC analysis. Type of data set: functional, organism-based.
Data set [8] has as its target Retinoid isomerohydrolase (Bos taurus) (UniProt Q28175). The experiment in a line: Inhibition of RPE65 in bovine microsomes assessed as fold decrease in 11-cis-retinol production at 0.02 to 10 uM incubated for 1 hr by HPLC analysis. To be noted: Microsome, dose 0.02-10 µM. In short, it runs like this: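 Bovine RPE microsomes in 10 mM BTP pH 7.4 with 1% BSA, 5 mM pyrophosphate and 16.4 µM apo-CRALBP (His-tagged, E. coli-expressed, Ni-purified). Amine in DMF, 0–10 µM final, was preincubated 2 min. All-trans-retinol was added, then 1 h at 37 °C in the dark. Reaction was quenched with methanol and extracted with hexane. 11-cis-retinol was quantified by normal-phase HPLC.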

For data set [9] the target is unchanged. The experiment in a line: Inhibition of RPE65 in bovine microsomes assessed as reduction on 11-cis-retinol production at 0.5 to 50 uM incubated for 1 hr by HPLC analysis. The note with it: Microsome, dose 0.5-50 µM.
Data set [10] in a line: Drug metabolism in mouse aorta assessed as VAP-1 mediated oxidative deaminated product formation by measuring ACU-5201 metabolite concentration by HPLC analysis. Type of data set: ADME, tissue-based.
The nature of data set [11]: Drug concentration in C57BL/6J mouse eye assessed per eye at 10 mg/kg,ip administrated and measured after 24 hr by HPLC-MS analysis. In kind it is ADME, organism-based. The note with it: in vivo.
Data set [12] is described as follows: Metabolic stability in mouse liver microsomes assessed as CYP450-mediated metabolism by measuring Km measured upto 60 mins in presence of NADPH by Michaelis-Menten based HPLC analysis. Type of data set: ADME, Microsome. The note with it: 1 h. For orientation: Microsomes from liver hold many membrane-bound enzymes, among them those of drug oxidation.
Data set [13] in a line: Drug concentration in C57BL/6J mouse serum assessed as emixustat concentration at 10 mg/kg,ip administrated and measured after 4 hr by HPLC-MS analysis. Type of data set: ADME, organism-based. To be noted: in vivo, read-out: Ct.
The nature of data set [14]: Drug concentration in C57BL/6J mouse serum assessed as emixustat concentration at 10 mg/kg,ip administrated and measured after 1 hr by HPLC-MS analysis. Type of data set: ADME, organism-based. To be noted: in vivo, read-out: Ct.
Data set [15] in a line: Metabolic stability in mouse liver microsomes assessed as CYP450-mediated metabolism by measuring Vmax measured upto 60 mins in presence of NADPH by Michaelis-Menten based HPLC analysis. Type of data set: ADME, Microsome. The note with it: 1 h.
Data set [16] in a line: Drug concentration in C57BL/6J mouse serum at 10 mg/kg,ip administrated and measured after 1 hr by HPLC-MS analysis. Type of data set: ADME, organism-based. To be noted: read-out: Ct.
Data set [17] is described as follows: Metabolic stability in mouse liver microsomes assessed as CYP450-mediated metabolism by measuring initial velocity at 15 uM measured upto 60 mins in presence of NADPH by HPLC analysis. In kind it is ADME, Microsome. The note with it: 1 h.
A short description of data set [18]: Intrinsic clearance in mouse liver microsomes measured upto 60 mins in presence of NADPH by HPLC analysis. In kind it is ADME, Microsome. The note with it: 1 h.
Data set [19] is described as follows: Drug concentration in C57BL/6J mouse eye assessed as emixustat concentration per eye at 10 mg/kg,ip administrated and measured after 24 hr by HPLC-MS analysis. Type of data set: ADME, organism-based. The note with it: in vivo.
The nature of data set [20]: Metabolic stability in mouse liver microsomes assessed as CYP450-mediated metabolism by measuring initial velocity at 50 uM measured upto 60 mins in presence of NADPH by HPLC analysis. To be noted: 1 h. In kind it is ADME, Microsome.
The nature of data set [21]: Drug concentration in mouse aorta measured after 4 hr by HPLC analysis. Type of data set: ADME, tissue-based. The note with it: read-out: Drug uptake.
Data set [22] is described as follows: Drug metabolism in mouse aorta assessed as VAP-1 mediated oxidative deaminated product formation by measuring ACU-5201 metabolite concentration and measured after 1 hr by HPLC analysis. Type of data set: ADME, tissue-based.
A short description of data set [23]: Drug concentration in C57BL/6J mouse eye assessed per eye at 10 mg/kg,ip administrated and measured after 4 hr by HPLC-MS analysis. Type of data set: ADME, organism-based. To be noted: in vivo.
The nature of data set [24]: Metabolic stability in mouse liver microsomes assessed as CYP450-mediated metabolism by measuring initial velocity at 25 uM measured upto 60 mins in presence of NADPH by HPLC analysis. Type of data set: ADME, Microsome. To be noted: 1 h.
The nature of data set [25]: Metabolic stability in mouse liver microsomes assessed as CYP450-mediated metabolism by measuring initial velocity at 100 uM measured upto 60 mins in presence of NADPH by HPLC analysis. To be noted: 1 h. In kind it is ADME, Microsome.
Data set [26] in a line: Drug metabolism in mouse aorta assessed as VAP-1 mediated oxidative deaminated product formation by measuring ACU-5201 metabolite concentration and measured after 4 hr by HPLC analysis. Type of data set: ADME, tissue-based.
Data set [27] in a line: Drug concentration in mouse aorta by HPLC analysis. Type of data set: ADME, tissue-based. To be noted: in vitro, read-out: Drug uptake.
The nature of data set [28]: Metabolic stability in mouse liver microsomes assessed as CYP450-mediated metabolism by measuring initial velocity at 200 uM measured upto 60 mins in presence of NADPH by HPLC analysis. Type of data set: ADME, Microsome. The note with it: 1 h.
Data set [29] can be described thus: Drug concentration in mouse aorta measured after 1 hr by HPLC analysis. In kind it is ADME, tissue-based. To be noted: read-out: Drug uptake.

Retinoid isomerohydrolase (Bos taurus), sequence (Q28175 2-533 limits assumed): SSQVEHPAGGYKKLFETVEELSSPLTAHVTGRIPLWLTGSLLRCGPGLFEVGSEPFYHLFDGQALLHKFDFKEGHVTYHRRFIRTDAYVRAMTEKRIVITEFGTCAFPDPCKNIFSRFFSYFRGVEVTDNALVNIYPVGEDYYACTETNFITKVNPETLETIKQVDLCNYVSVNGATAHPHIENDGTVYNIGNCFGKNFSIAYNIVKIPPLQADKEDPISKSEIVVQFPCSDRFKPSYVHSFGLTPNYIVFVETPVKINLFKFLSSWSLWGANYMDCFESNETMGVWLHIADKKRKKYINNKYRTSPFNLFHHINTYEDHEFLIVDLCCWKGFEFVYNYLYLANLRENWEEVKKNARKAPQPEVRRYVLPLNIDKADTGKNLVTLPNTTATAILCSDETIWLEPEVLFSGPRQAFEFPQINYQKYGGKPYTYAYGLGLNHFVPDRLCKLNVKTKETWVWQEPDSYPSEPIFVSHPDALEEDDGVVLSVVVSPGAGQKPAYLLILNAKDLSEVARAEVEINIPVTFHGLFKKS
Retinoid isomerohydrolase, sequence (Q28175 whole entry): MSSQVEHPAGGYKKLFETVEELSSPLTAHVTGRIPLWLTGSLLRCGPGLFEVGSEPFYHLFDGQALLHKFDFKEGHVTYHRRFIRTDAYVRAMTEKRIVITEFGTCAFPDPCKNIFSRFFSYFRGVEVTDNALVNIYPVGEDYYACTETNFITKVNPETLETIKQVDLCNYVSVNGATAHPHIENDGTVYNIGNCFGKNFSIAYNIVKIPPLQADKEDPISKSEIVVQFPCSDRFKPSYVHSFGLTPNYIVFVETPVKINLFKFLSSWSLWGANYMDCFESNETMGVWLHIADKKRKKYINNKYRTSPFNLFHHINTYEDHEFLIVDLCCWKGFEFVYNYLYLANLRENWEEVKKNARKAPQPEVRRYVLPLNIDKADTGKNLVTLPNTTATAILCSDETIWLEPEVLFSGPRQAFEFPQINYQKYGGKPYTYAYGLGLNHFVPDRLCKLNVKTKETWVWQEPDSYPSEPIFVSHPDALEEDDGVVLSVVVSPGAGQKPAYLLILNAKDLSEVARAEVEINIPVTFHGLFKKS

Usually IC50 stands for the concentration that inhibits the measured activity by half. On to `CC(CN)Cc1ccc(F)c(OCC2CCCCC2)c1` (configuration not stated), for which the IC50 result in data set [1] is “Not Active”. The Activity in data set [2] was 23.5 pmol; in [3], 413 pmol; in data set [4], 101 pmol; in [5], 398 pmol; in data set [6] it was 123 pmol; in [7], 260 pmol.

Regarding `NCCCc1cccc(OCC2CCCCC2)c1`, the fold change (FC) in data set [8] came to 8.

On to `NCCc1cccc(OCC2CCCCC2)c1`, for which the Activity is 16 pmol in data set [2]; 393 pmol in data set [3]; 89.5 pmol in data set [4]; 406 pmol in [5]; 65 pmol in [6]; 254 pmol in [7].

For the compound `NC(CO)Cc1ccc(OCC2CCCCC2)cc1` (configuration not stated), the IC50 result in data set [1] is given as “Not Active”. Also, the inhibition result in [9] was “inactive”.

For `NC(CCO)c1cccc(OCC2CCCCC2)c1` (configuration not stated), the IC50 entry in data set [1] is “Not Active”. Moreover, the inhibition entry in data set [9] was “inactive”.

For the compound `NC(CO)Cc1cccc(OCC2CCCCC2)c1` (configuration not stated), the IC50 entry in data set [1] was “Not Active”. Also, the inhibition entry in [9] was “inactive”.

For the compound `CC(CCN)c1cccc(OCC2CCCCC2)c1` (configuration not stated), the Activity came out at 25.6 pmol in data set [2]; 94.4 pmol in [3]; 436 pmol in data set [4]; 370 pmol in data set [5]; 124 pmol in data set [6]; 292 pmol in data set [7]. In addition, the fold change (FC) in data set [8] came out at 4.

In general, Km refers to the substrate concentration at which the rate is half of its maximum. A word on the Vmax: it is the top rate of the reaction or transport when substrate is in excess. `CNCCC(O)c1cccc(OCC2CCCCC2)c1` (configuration not stated): the IC50 in data set [1] (read-out: IC50) was 290 nM. In addition, the Drug metabolism was 0 µM in data set [10], 0.48 µM in data set [22] and 3.76 µM in data set [26]. In addition, the Ct in data set [11] is on record as 0 pmol; in data set [19], 1.329 pmol; in data set [23] it was 7.609 pmol. In addition, in data set [12], the Michaelis constant (Km) was determined as 0.039 µM. The concentration in data set [13] came to 0.0795 µM; in data set [14] it was 0.0523 µM; in data set [27], 100 µM. The Activity in [2] worked out at 13.8 pmol; in [3] it was 22.5 pmol; in [4] it was 396 pmol; in [5] it was 202 pmol; in data set [6], 215 pmol; in [7] it was 297 pmol. In addition, in [15], the Vmax stood at 119.5 pmol/min. Besides, the concentration at 1 h in data set [16] is 0.75 µM; in data set [29], 101 µM. Further, the V0 in [17] was determined as 23.38 pmol/min; in data set [20], 64.21 pmol/min; in data set [24], 54.17 pmol/min; in data set [25] it was 89.82 pmol/min; in data set [28], 97.45 pmol/min. In data set [18], the CLH stood at 30700 µL/min/mg. Also, the concentration at 4 h in [21] was 89.1 µM.

As for `CC(CN)Cc1cccc(OCC2CCCCC2)c1` (configuration not stated), the IC50 in data set [1] (read-out: IC50) was 390 nM. In addition, the Activity in data set [2] was determined as 17.4 pmol; in [3], 323 pmol; in [4], 112 pmol; in [5] it was 254 pmol; in [6], 85.6 pmol; in [7], 256 pmol.

On to `NCCC(O)c1ccc(OCC2CCCCC2)cc1` (configuration not stated), for which the IC50 in [1] (read-out: IC50) worked out at 8080 nM.
